Results taken from ChEMBL document CHEMBL1128546 (J Med Chem, 1995).

Key:
Oryctolagus cuniculus [1] = species: Oryctolagus cuniculus; assay: The compound was tested for functional activity by measuring the contraction of saphenous vein from New Zealand white rabbit
Oryctolagus cuniculus [2] = species: Oryctolagus cuniculus; assay: Maximum vein contraction obtained relative to 5-hydroxytryptamine; format: functional
[3] = molecular target: 5-hydroxytryptamine receptor 1D (Homo sapiens, UniProt P28221); assay: Binding affinity to recombinant human 5-hydroxytryptamine 1D receptor alpha
Sequence of 5-hydroxytryptamine receptor 1D (P28221 whole entry): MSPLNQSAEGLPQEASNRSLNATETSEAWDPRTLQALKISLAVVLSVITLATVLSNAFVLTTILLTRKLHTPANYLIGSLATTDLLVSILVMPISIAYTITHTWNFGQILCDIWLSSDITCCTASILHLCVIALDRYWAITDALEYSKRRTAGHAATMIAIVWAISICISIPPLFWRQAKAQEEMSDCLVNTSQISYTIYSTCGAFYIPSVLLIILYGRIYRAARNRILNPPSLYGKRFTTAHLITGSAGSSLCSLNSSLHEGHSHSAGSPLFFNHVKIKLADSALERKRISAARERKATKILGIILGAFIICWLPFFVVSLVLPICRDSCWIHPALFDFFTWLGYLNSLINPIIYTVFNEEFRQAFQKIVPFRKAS
Procedure, shortened: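 Binding to the cloned human receptor subtype. Values are Ki, given as the mean of one or two independent experiments, each run in duplicate.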

Row | Compound | pD2 (Oryctolagus cuniculus [1]) | Rel max (Oryctolagus cuniculus [2]) | Ki [3] [pM]
1 | NCCc1c[nH]c2ccc(OCCCCC(=O)N3CCN(c4ccc(N)cc4)CC3)cc12 | 7.05 | 0.73 | 1400
2 | CS(=O)(=O)NCc1ccc(N2CCN(C(=O)COc3ccc4[nH]cc(CCN)c4c3)CC2)cc1 | 6.92 | 0.88 | 1000
3 | N#Cc1ccccc1N1CCN(C(=O)COc2ccc3[nH]cc(CCN)c3c2)CC1 | 7.42 | 1.22 | 920
4 | Cc1ccccc1N1CCN(C(=O)COc2ccc3[nH]cc(CCN)c3c2)CC1 | 5.86 | 1.01 | 
5 | NCCc1c[nH]c2ccc(OCCCC(=O)N3CCN(c4ccc([N+](=O)[O-])cc4)CC3)cc12 | 6.91 | 1.06 | 1200
6 | CN(C)S(=O)(=O)Nc1ccc(N2CCN(C(=O)COc3ccc4[nH]cc(CCN)c4c3)CC2)cc1.Cl.O | 7.2 | 0.96 | 260
7 | CS(=O)(=O)NCc1ccccc1N1CCN(C(=O)COc2ccc3[nH]cc(CCN)c3c2)CC1 | 6 | 0.93 | 1800
8 | NCCc1c[nH]c2ccc(OCCCCCC(=O)N3CCN(c4ccc(N)cc4)CC3)cc12 | 8.09 | 0.79 | 380
9 | NCCc1c[nH]c2ccc(OCCCCCC(=O)N3CCN(c4ccc([N+](=O)[O-])cc4)CC3)cc12 | 7 | 0.73 | 340
10 | NCCc1c[nH]c2ccc(OCC(=O)N3CCN(c4ccc(CN)cc4)CC3)cc12 | 6.8 | 0.92 | 930
11 | CS(=O)(=O)Nc1ccc(N2CCN(C(=O)COc3ccc4[nH]cc(CCN)c4c3)CC2)cc1 | 7.62 | 1.21 | 560
12 | CNS(=O)(=O)Cc1ccc2[nH]cc(CCN(C)C)c2c1 | 5.75 | 1.26 | 
13 | NCCc1c[nH]c2ccc(OCCCCC(=O)N3CCN(c4ccc([N+](=O)[O-])cc4)CC3)cc12 | 6.74 | 0.71 | 2500
14 | CS(=O)(=O)Nc1ccc(N2CCN(C(=O)CCCCCOc3ccc4[nH]cc(CCN)c4c3)CC2)cc1 | 8.33 | 1.05 | 
15 | CC(=O)Nc1ccc(N2CCN(C(=O)COc3ccc4[nH]cc(CCN)c4c3)CC2)cc1 | 6.67 | 1.01 | 
16 | NCCc1c[nH]c2ccc(OCC(=O)N3CCN(c4ccccc4CN)CC3)cc12 | 6.52 | 0.9 | 6900
17 | NCCc1c[nH]c2ccc(OCC(=O)N3CCN(c4ccccc4[N+](=O)[O-])CC3)cc12 | 6.33 | 0.87 | 580
18 | NCCc1c[nH]c2ccc(OCC(=O)N3CCN(c4ccc(N)cc4)CC3)cc12 | 6.88 | 0.83 | 2920
19 | NCCc1c[nH]c2ccc(OCC(=O)N3CCN(c4ccc(NC(=O)c5ccccc5)cc4)CC3)cc12 | 7.31 | 0.9 | 1700
20 | NCCc1c[nH]c2ccc(OCC(=O)N3CCN(c4ccc([N+](=O)[O-])cc4)CC3)cc12 | 6.12 | 0.52 | 420
21 | NCCc1c[nH]c2ccc(OCC(=O)N3CCN(c4ccccc4)CC3)cc12 | 7.63 | 0.68 | 1200
22 | CN(C)CCc1c[nH]c2ccc(Cn3cncn3)cc12 [RIZATRIPTAN] | 6.15 | 1.42 | 
23 | NCCc1c[nH]c2ccc(O)cc12 [SEROTONIN] |  | 1 | 
24 | CN(C)CCc1c[nH]c2ccc(C[C@H]3COC(=O)N3)cc12 [ZOLMITRIPTAN] | 6.13 | 1.48 | 920
